We go through 40 compounds from ChEMBL document CHEMBL4130623, “Discovery of Highly Potent Pinanamine-Based Inhibitors against Amantadine- and Oseltamivir-Resistant Influenza A Viruses” (J Med Chem, 2018).

SMILES strings stand for the structures. Activity calls are given as the source filed them. No cut-off for these calls is given here.

Assay type in all cases: functional, organism-based
In experiment [1] the test system is Influenza A virus. The experiment in a line: Antiviral activity against Influenza A virus (A/Guangzhou/GIRD/07/2009 (H1N1)) infected in MDCK cells assessed as reduction in virus-induced cytopathic effect after 48 hrs by microscopic analysis. In short, it runs like this:
(§1)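 MDCK monolayers (5×10^4 cells/well, grown 24 h) were rinsed twice, infected with 100 TCID50 virus for 2 h at 37 °C in 5% CO2, and the inoculum was removed. Two-fold serial compound dilutions in DMEM with 1.5 µg/mL trypsin were added and incubated 48 h at 34 °C. CPE percentage was scored by microscope and EC50 fitted by non-linear regression.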
(Damage to the host cells serves as the signal in cytopathic effect assays.)

Experiment [2] has as its system Influenza A virus. The experiment in a line: Antiviral activity against Influenza A virus (A/WSN/33) by CCK-8 reagent based assay. The following applies: A/WSN/1933(H1N1). Background: Tetrazolium assays rely on reduction of a dye to a coloured formazan, in cell work by metabolically active cells.
The subject of experiment [3] is Influenza A virus. The experiment in a line: Antiviral activity against Influenza A virus (A/HK/68) by CCK-8 reagent based assay.
Experiment [4] has as its system Influenza A virus. The experiment in a line: Antiviral activity against Influenza A virus (A/Guangzhou/GIRD/07/2009 (H1N1)) infected in MDCK cells assessed as reduction in virus-induced cytopathic effect at less than cytotoxic MCC level after 48 hrs by microscopic analysis.
Experiment [5] has as its system Influenza A virus. The experiment in a line: Antiviral activity against Influenza A virus (A/WSN/33 (H1N1)) infected in MDCK cells assessed as reduction in virus-induced cytopathic effect after 48 hrs by microscopic analysis. The following applies: A/WSN/1933(H1N1). The method in brief: as §1
Experiment [6] concerns Influenza A virus. The experiment in a line: Antiviral activity against Influenza A virus (A/PR/8/34 (H1N1)) infected in MDCK cells assessed as reduction in virus-induced cytopathic effect after 48 hrs by microscopic analysis. The following applies: A/Puerto Rico/8/1934(H1N1). In short, it runs like this:
as §1

Experiment [7] relates to Influenza A virus. Briefly: Antiviral activity against Influenza A virus (A/HK/68(H3N2)) infected in MDCK cells assessed as reduction in virus-induced cytopathic effect after 48 hrs by microscopic analysis. The method in brief: as §1
The subject of experiment [8] is H3N2 subtype. Briefly: Antiviral activity against Influenza A virus (A/Aichi/2/68 (H3N2)) infected in MDCK cells assessed as reduction in virus-induced cytopathic effect after 48 hrs by microscopic analysis. The following applies: A/Aichi/2/1968(H3N2). The method in brief:
as §1

Experiment [9] relates to Influenza A virus. Briefly: Antiviral activity against Influenza A virus (A/duck/Guangdong/1/1996 (H7N3)) infected in MDCK cells assessed as reduction in virus-induced cytopathic effect after 48 hrs by microscopic analysis. The method in brief: as §1
For experiment [10], the system named is Influenza A virus. The experiment in a line: Antiviral activity against Influenza A virus (A/duck/HK/Y280/97 (H9N2)) infected in MDCK cells assessed as reduction in virus-induced cytopathic effect after 48 hrs by microscopic analysis. The method in brief:
as §1

The EC50 is the concentration at which the effect is half-maximal. Regarding `Cc1csc(CN[C@@H]2CC3CC([C@H]2C)C3(C)C)c1` (single isomer, unassigned), the half-maximal effective concentration (EC50) in [1] is 0.2 µM. Further, the outcome in experiment [2] and in [3] was Active.
As for `CCCCc1csc(CN[C@@H]2CC3CC([C@H]2C)C3(C)C)c1` (single isomer, unassigned), in experiment [1], the EC50 stood at 0.46 µM.
On to `CCc1ccsc1CN[C@@H]1CC2CC([C@H]1C)C2(C)C` (single isomer, unassigned), for which the outcome in experiment [2] and in [3] was Active. The inhibition result in experiment [4] is “inactive”.
For the compound `C[C@@H]1C2CC(C[C@H]1NCc1cccs1)C2(C)C` (single isomer, unassigned), the EC50 in experiment [1] amounted to 6.42 µM. In addition, the result in experiment [2] and in [3] was Active.
As for `C[C@@H]1C2CC(C[C@H]1NCc1cc(Br)cs1)C2(C)C` (single isomer, unassigned), the EC50 in experiment [1] came out at 5.16 µM. Moreover, the result in [2] and in experiment [3] was Active.
Consider `C[C@@H]1C2CC(C[C@H]1NCc1ccsc1)C2(C)C` (single isomer, unassigned), for which the EC50 in experiment [1] came out at 28.6 µM. Also, the result in experiment [2] and in experiment [3] was Active.
With `C[C@@H]1C2CC(C[C@H]1NCc1cc(C3CCCC3)cs1)C2(C)C` (single isomer, unassigned), the inhibition result in experiment [4] was “inactive”.
On the same count and under the same terms, next, `CCc1csc(CN[C@@H]2CC3CC([C@H]2C)C3(C)C)c1` (single isomer, unassigned): “inactive”.
The same measure, in the same setting: next, `C[C@@H]1C2CC(C[C@H]1NCc1cc(C3CCCCC3)cs1)C2(C)C` (single isomer, unassigned): “inactive”.
On to `CCCc1ccsc1CN[C@@H]1CC2CC([C@H]1C)C2(C)C` (single isomer, unassigned), for which the outcome in experiment [2] and in experiment [3] was Active. In addition, the inhibition result in [4] was “inactive”.
For `CSc1ccc(CN[C@@H]2CC3CC([C@H]2C)C3(C)C)s1` (single isomer, unassigned), the outcome in experiment [2] and in experiment [3] was Active. Besides, the inhibition result in experiment [4] is “inactive”.
In the case of `C[C@@H]1C2CC(C[C@H]1NCc1cc(-c3ccccc3)cs1)C2(C)C` (single isomer, unassigned), the inhibition entry in experiment [4] was “inactive”.
The same measure, in the same setting: under `C[C@@H]1C2CC(C[C@H]1NCc1cc(-c3ccsc3)cs1)C2(C)C` (single isomer, unassigned) stands “inactive”.
Consider `C=Cc1csc(CN[C@@H]2CC3CC([C@H]2C)C3(C)C)c1` (single isomer, unassigned), for which the result in experiment [2] and in [3] was Active. In addition, the inhibition result in experiment [4] is “inactive”.
For the compound `C=Cc1ccsc1CN[C@@H]1CC2CC([C@H]1C)C2(C)C` (single isomer, unassigned), the EC50 in experiment [1] was 1.82 µM. Also, the result in experiment [2] and in experiment [3] was Active.
Regarding `C=C(C)c1csc(CN[C@@H]2CC3CC([C@H]2C)C3(C)C)c1` (single isomer, unassigned), in [4], the inhibition result is “inactive”.
The same measure, in the same setting: under `C[C@@H]1C2CC(C[C@H]1NCc1cnccn1)C2(C)C` (single isomer, unassigned) stands “inactive”.
Take `C[C@@H]1C2CC(C[C@H]1NCc1sccc1Br)C2(C)C` (single isomer, unassigned): the outcome in [2] and in [3] was Active. Also, the inhibition result in experiment [4] was “inactive”.
With `C[C@@H]1C2CC(C[C@H]1NCc1ccco1)C2(C)C` (single isomer, unassigned), the inhibition result in experiment [4] is “inactive”.
For the compound `CCCCc1ccsc1CN[C@@H]1CC2CC([C@H]1C)C2(C)C` (single isomer, unassigned), the EC50 in [1] came to 10.3 µM. Moreover, the outcome in experiment [2] and in experiment [3] was Active.
On to `C[C@@H]1C2CC(C[C@H]1NCc1cncnc1)C2(C)C` (single isomer, unassigned), for which, in experiment [4], the inhibition entry was “inactive”.
Turning to `C[C@@H]1C2CC(C[C@H]1NCc1sccc1C1CCCC1)C2(C)C` (single isomer, unassigned), the EC50 in [1] was 0.69 µM.
Consider `C[C@@H]1C2CC(C[C@H]1NCc1ccc(C(C)(C)C)s1)C2(C)C` (single isomer, unassigned), for which the inhibition result in experiment [4] was “inactive”.
As to `CCOC(=O)C1=C[C@@H](OC(CC)CC)[C@H](NC(C)=O)[C@@H](N)C1` [OSELTAMIVIR], the EC50 is 0.4 µM in [5]; 0.13 µM in experiment [6]; 2.3 µM in experiment [7]; 0.99 µM in [8]; 2.67 µM in [9]; more than 10 µM in experiment [10].
In the case of `CCOc1ccsc1CN[C@@H]1CC2CC([C@H]1C)C2(C)C` (single isomer, unassigned), the outcome in experiment [2] and in experiment [3] was Active. Moreover, the inhibition entry in experiment [4] is “inactive”.
Turning to `Cc1ccc(CN[C@@H]2CC3CC([C@H]2C)C3(C)C)s1` (single isomer, unassigned), the result in experiment [2] and in [3] was Active. Besides, the inhibition result in experiment [4] is “inactive”.
Take `C[C@@H]1C2CC(C[C@H]1NCc1cc(C3CC3)cs1)C2(C)C` (single isomer, unassigned): the EC50 in [1] was determined as 6.68 µM. Also, the outcome in [2] and in experiment [3] was Active.
As to `Cc1ccsc1CN[C@@H]1C[C@H]2C[C@@H]([C@H]1C)C2(C)C`, the result in experiment [2] and in experiment [3] was Active. Besides, the inhibition entry in experiment [4] was “inactive”.
On to `C[C@@H]1C2CC(C[C@H]1NCc1sccc1C1CCCCC1)C2(C)C` (single isomer, unassigned), for which, in experiment [4], the inhibition result is “inactive”.
Still for that read-out and setting: next, `C[C@@H]1C2CC(C[C@H]1NCc1sccc1-c1ccsc1)C2(C)C` (single isomer, unassigned): “inactive”; `CCc1ccc(CN[C@@H]2CC3CC([C@H]2C)C3(C)C)s1` (single isomer, unassigned): “inactive”; `C[C@@H]1C2CC(C[C@H]1NCc1sccc1-c1ccccc1)C2(C)C` (single isomer, unassigned): “inactive”.
For `NC12CC3CC(CC(C3)C1)C2` [AMANTADINE], the EC50 in experiment [1] is more than 100 µM; in experiment [5], more than 100 µM; in experiment [6] it was more than 100 µM; in experiment [7] it was 1 µM.
On to `C[C@@H]1C2CC(C[C@H]1NCc1ccc(Br)s1)C2(C)C` (single isomer, unassigned), for which, in experiment [4], the inhibition result is “inactive”.
As to `CCCc1csc(CN[C@@H]2CC3CC([C@H]2C)C3(C)C)c1` (single isomer, unassigned), the result in experiment [2] and in [3] was Active. For the same compound, the inhibition result in experiment [4] is “inactive”.
In the case of `C[C@@H]1C2CC(C[C@H]1NCc1ccoc1)C2(C)C` (single isomer, unassigned), the EC50 in experiment [1] is 60.5 µM.
Turning to `C[C@@H]1C2CC(C[C@H]1NCc1ccc(-c3ccc(Br)s3)s1)C2(C)C` (single isomer, unassigned), the inhibition result in [4] was “inactive”.
Same read-out and setting: under `C[C@@H]1C2CC(C[C@H]1NCc1ccc(Cl)s1)C2(C)C` (single isomer, unassigned) stands “inactive”; under `Cc1n[nH]cc1CN[C@@H]1CC2CC([C@H]1C)C2(C)C` (single isomer, unassigned), “inactive”.
For the compound `Cc1csc(CN[C@@H]2CC3CC([C@H]2C)C3(C)C)n1` (single isomer, unassigned), in experiment [1], the EC50 was found to be 75 µM. For the same compound, the outcome in [2] and in experiment [3] was Active.
